# Assay results from different studies.
# Each line is one published result; the experiments were not run side by side.
# CSF1R: Macrophage colony-stimulating factor 1 receptor (CSF1R, Homo sapiens, UniProt P07333)
# CSF1R autoinhibited: Macrophage colony-stimulating factor 1 receptor, autoinhibited (CSF1R, Homo sapiens, UniProt P07333)
SMILES,target,observed,method,concentration,remaining binding [%]
COc1ccnn2ncc(-c3ccnc(N(C)C)n3)c12,CSF1R,binding,,1 µM,100
CN([C@@H]1CCc2c(CC(=O)O)c3cc(S(C)(=O)=O)ccc3n2C1)S(=O)(=O)c1ccc(F)cc1,CSF1R autoinhibited,cell-free assay,competition with immobilised ligand,1 µM,93
COc1cnc(Nc2cccc(S(N)(=O)=O)c2)nc1N1CCN(c2ccccc2)CC1,CSF1R autoinhibited,binding,competition with immobilised ligand,1 µM,99
N[C@H]1CCN(c2nccc(-c3cnn4ncccc34)n2)C1,CSF1R autoinhibited,binding,,1 µM,100
CNC(=O)[C@@H]1CC[C@@H](n2c(-c3ccc4cnccc4c3)nc3ccc(C(=O)NCc4cccc(C(N)=O)c4)cc32)C1,CSF1R,binding,competition with immobilised ligand,1 µM,100
CN(C)c1nccc(-c2cnc3ncccn23)n1,CSF1R,binding,,1 µM,100
CC(=O)C1=C(C)N(c2cccc(C(F)(F)F)c2)C(=O)N[C@@H]1c1ccc(C#N)nc1,CSF1R autoinhibited,cell-free assay,competition with immobilised ligand,1 µM,100
CN(C)c1nccc(-c2cnn3ncccc23)n1,CSF1R,binding,,1 µM,100
C[C@@H](c1ccc(-n2cnc3c(N)ncnc32)cc1)N1CCc2nn(C)c(Cc3ccccc3)c2C1=O,CSF1R,binding,competition with immobilised ligand,0.1 µM,100
O=c1nc(-c2ccccn2)sc2ccccc12,CSF1R,cell-free assay,competition with immobilised ligand,1 µM,85
O=C(NCC1CCOCC1)c1n[nH]cc1NC(=O)c1c(F)cccc1F,CSF1R autoinhibited,binding,competition with immobilised ligand,1 µM,62
CCN1CCN(Cc2ccc(C(=O)Nc3ccc(C)c(Oc4ccc5c(c4)CC(=O)N5)c3)cc2C(F)(F)F)CC1,CSF1R,binding,competition with immobilised ligand,1 µM,2
COc1ccc2c(O[C@@H]3C[C@H]4C(=O)N[C@]5(C(=O)O)CC5/C=C\CCCCC[C@H](NC(=O)OC5CCCC5)C(=O)N4C3)cc(-c3csc(NC(=O)C(C)C)n3)nc2c1C (some centres unmarked),CSF1R,cell-free assay,competition with immobilised ligand,1 µM,71
COc1cnc(Nc2cccc(S(N)(=O)=O)c2)nc1N1CCN(c2ccccc2)C(=O)C1,CSF1R,binding,competition with immobilised ligand,1 µM,100
CC1CCCN1c1nccc(-c2cnn3ncccc23)n1 (centres unmarked),CSF1R autoinhibited,binding,,1 µM,99
O=C(c1ccc(Nc2nccc(-c3cc4ccccc4s3)n2)cc1)N1CCC(N2CCCC2)CC1,CSF1R,binding,competition with immobilised ligand,1 µM,42
C[C@H]1CCN(c2nccc(-c3cnn4ncccc34)n2)C1,CSF1R autoinhibited,binding,,1 µM,75
Cc1nc(NC(=O)N2CCC[C@H]2C(N)=O)sc1-c1ccnc(C(C)(C)C(F)(F)F)c1,CSF1R autoinhibited,binding,competition with immobilised ligand,10 µM,98
O=C(NCCCN1CCOCC1)c1ccc(Nc2ncc(Cl)c(-c3ccc(Cl)s3)n2)cc1,CSF1R,binding,competition with immobilised ligand,1 µM,15
Nc1ncc2c(n1)-c1c([nH]c3ccc(C#CC4CC4)cc13)CCCC2,CSF1R autoinhibited,binding,competition with immobilised ligand,1 µM,85
C=CC(=O)N1CCC(C(=O)NCC(=O)N2CCN(c3nc(-c4cnc(N)nc4C(F)F)nc(N4CCOCC4)n3)CC2)CC1,CSF1R autoinhibited,binding,competition with immobilised ligand,1 µM,20
CCS(=O)(=O)c1cc2cc(C[C@@](O)(CC(C)(C)c3ccc(F)cc3C(N)=O)C(F)(F)F)[nH]c2cn1,CSF1R,cell-free assay,competition with immobilised ligand,1 µM,100
CN(C)c1ncc(F)c(-c2cnn3ncccc23)n1,CSF1R,binding,,1 µM,91
Cc1cnc(Nc2ccc(C(=O)N3CCC(N4CCCC4)CC3)cc2)nc1-c1cc2ccccc2s1,CSF1R autoinhibited,binding,competition with immobilised ligand,1 µM,45
c1cncc(-c2cccc(Nc3nccc(NC4CCCCC4)n3)c2)c1,CSF1R,binding,competition with immobilised ligand,10 µM,0.15
COc1ncc2cc3ccccc3nc2c1C#N,CSF1R,cell-free assay,competition with immobilised ligand,5 µM,96
O=C(c1ccc(Nc2ncc(Cl)c(-c3ccc(Cl)s3)n2)cc1)N1CCC(N2CCCC2)CC1,CSF1R,binding,competition with immobilised ligand,1 µM,5.1
N#Cc1ccccc1CSc1nnc2c(n1)[nH]c1ccccc12,CSF1R,binding,competition with immobilised ligand,10 µM,100
O=C(Nc1ccc(Oc2ccc(F)cc2)cc1)N1CCc2ncccc2[C@H]1c1ccc(F)cc1,CSF1R autoinhibited,cell-free assay,competition with immobilised ligand,1 µM,95
O=C(Nc1c[nH]nc1C(=O)NC1CCNCC1)c1cc(F)cc(F)c1,CSF1R autoinhibited,binding,competition with immobilised ligand,1 µM,90
O=C(c1ccc(Nc2ncc(Cl)c(-c3cc4ccccc4s3)n2)cc1)N1CCC(N2CCCC2)CC1,CSF1R,binding,competition with immobilised ligand,1 µM,24
CC(=O)Nc1c(C(C)=O)c(=O)n(C)c2nc(-c3ccc(Cl)cc3Cl)c(-c3ccc(Cl)cc3)cc12,CSF1R,cell-free assay,competition with immobilised ligand,1 µM,100
O=C(NCCCN1CCOCC1)c1ccc(Nc2nccc(-c3cc4ccccc4s3)n2)cc1,CSF1R autoinhibited,binding,competition with immobilised ligand,1 µM,83
CCOCCn1cc(C(=O)Nc2ccc(-n3nc(-c4cccnc4)cc3C(F)(F)F)cn2)ccc1=O,CSF1R autoinhibited,cell-free assay,competition with immobilised ligand,1 µM,100
C[C@@H]1CN(c2ccc3ncc(-c4ccc5[nH]nc(C6CC6)c5c4)n3n2)C[C@H](C)O1,CSF1R,binding,competition with immobilised ligand,0.5 µM,100
